Test results: ChEMBL document CHEMBL2069213, “Synthesis and evaluation of small libraries of triazolylmethoxy chalcones, flavanones and 2-aminopyrimidines as inhibitors of mycobacterial FAS-II and PknG” (Bioorg Med Chem, 2012)
Calls of active or inactive are those of the source. The rule behind the calls is not given here.

Legend:
[1] = test system: Mycolicibacterium aurum; assay: Growth inhibition of Mycobacterium aurum expressing Mycobacterium tuberculosis H37Rv kas operon in fusion Escherichia coli lacZ gene at 100 uM incubated for 12 hrs; assay type: functional; conditions: read-out: GI
[2] = test system: Mycolicibacterium aurum; assay: Growth inhibition of Mycobacterium aurum expressing Mycobacterium tuberculosis H37Rv kas operon in fusion Escherichia coli lacZ gene at 50 uM incubated for 12 hrs; assay type: functional; conditions: read-out: GI
[3] = test system: Mycolicibacterium aurum; assay: Inhibition of FAS2 in recombinant Mycobacterium aurum expressing Mycobacterium tuberculosis H37Rv kas operon in fusion Escherichia coli lacZ gene assessed as increase in beta-galactosidase activity at 50 uM incubated for 12 hrs by lacZ reporter gene assay
In short: (§1)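 Cells washed, sonicated in PBS pH 7.2; equal Bradford-quantified protein incubated with ONPG (4 mg/ml) 30 min at 37 °C, stopped with Na2CO3, read at 410 nm. Triplicates, experiment repeated twice; isoniazid positive control.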

[4] = test system: Mycolicibacterium aurum; assay: Inhibition of FAS2 in recombinant Mycobacterium aurum expressing Mycobacterium tuberculosis H37Rv kas operon in fusion Escherichia coli lacZ gene assessed as increase in beta-galactosidase activity at 100 uM incubated for 12 hrs by lacZ reporter gene assay; in short: as §1
[5] = Toxicity against macrophages incubated for 48 hrs by resazurin dye reduction assay; assay type: cell-based, Macrophage
In short: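 Macrophages from subconfluent monolayers seeded ~1 × 10^6 cells/well in RPMI-1640; compounds 100 to 12.5 µM, 48 h at 37 °C, 5% CO2; resazurin added for 4 h, fluorescence 535/590 nm read against untreated wells as % viability; CC50 taken from viability-versus-concentration plot; triplicates.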

[6] = target: Serine/threonine-protein kinase PknG (Mycobacterium tuberculosis) (UniProt P9WI73); assay: Inhibition of Mycobacterium tuberculosis recombinant PKnG expressed in Escherichia coli BL21 (DE3) cells using myelin basic protein substrate at 25 uM by luciferase activity based ADP-Glo-luminescent kinase assay
In short: (§2)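 6-His-PknG from M. tuberculosis genomic DNA cloned into pTriEx4, expressed in E. coli with 0.8 mM IPTG 4 h at 37 °C, purified by Ni2+-NTA then size exclusion. Compounds dissolved in DMSO; assayed with myelin basic protein substrate; ADP formed measured by ADP-Glo luminescence; AX20017 positive control; dose-response series.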

[7] = target: Serine/threonine-protein kinase PknG (Mycobacterium tuberculosis) (UniProt P9WI73); assay: Inhibition of Mycobacterium tuberculosis recombinant PKnG expressed in Escherichia coli BL21 (DE3) cells using myelin basic protein substrate at 3.125 uM by luciferase activity based ADP-Glo-luminescent kinase assay; in short: as §2
[8] = target: Serine/threonine-protein kinase PknG (Mycobacterium tuberculosis) (UniProt P9WI73); assay: Inhibition of Mycobacterium tuberculosis recombinant PKnG expressed in Escherichia coli BL21 (DE3) cells using myelin basic protein substrate at 100 uM by luciferase activity based ADP-Glo-luminescent kinase assay; in short: as §2
[9] = target: Serine/threonine-protein kinase PknG (Mycobacterium tuberculosis) (UniProt P9WI73); assay: Inhibition of Mycobacterium tuberculosis recombinant PKnG expressed in Escherichia coli BL21 (DE3) cells using myelin basic protein substrate at 6.25 uM by luciferase activity based ADP-Glo-luminescent kinase assay; in short: as §2
[10] = target: Serine/threonine-protein kinase PknG (Mycobacterium tuberculosis) (UniProt P9WI73); assay: Inhibition of Mycobacterium tuberculosis recombinant PKnG expressed in Escherichia coli BL21 (DE3) cells using myelin basic protein substrate at 12.5 uM by luciferase activity based ADP-Glo-luminescent kinase assay; in short: as §2
[11] = target: Serine/threonine-protein kinase PknG (Mycobacterium tuberculosis) (UniProt P9WI73); assay: Inhibition of Mycobacterium tuberculosis recombinant PKnG expressed in Escherichia coli BL21 (DE3) cells using myelin basic protein substrate at 50 uM by luciferase activity based ADP-Glo-luminescent kinase assay; in short: as §2

Sequence of Serine/threonine-protein kinase PknG (Mycobacterium tuberculosis) (P9WI73 whole entry): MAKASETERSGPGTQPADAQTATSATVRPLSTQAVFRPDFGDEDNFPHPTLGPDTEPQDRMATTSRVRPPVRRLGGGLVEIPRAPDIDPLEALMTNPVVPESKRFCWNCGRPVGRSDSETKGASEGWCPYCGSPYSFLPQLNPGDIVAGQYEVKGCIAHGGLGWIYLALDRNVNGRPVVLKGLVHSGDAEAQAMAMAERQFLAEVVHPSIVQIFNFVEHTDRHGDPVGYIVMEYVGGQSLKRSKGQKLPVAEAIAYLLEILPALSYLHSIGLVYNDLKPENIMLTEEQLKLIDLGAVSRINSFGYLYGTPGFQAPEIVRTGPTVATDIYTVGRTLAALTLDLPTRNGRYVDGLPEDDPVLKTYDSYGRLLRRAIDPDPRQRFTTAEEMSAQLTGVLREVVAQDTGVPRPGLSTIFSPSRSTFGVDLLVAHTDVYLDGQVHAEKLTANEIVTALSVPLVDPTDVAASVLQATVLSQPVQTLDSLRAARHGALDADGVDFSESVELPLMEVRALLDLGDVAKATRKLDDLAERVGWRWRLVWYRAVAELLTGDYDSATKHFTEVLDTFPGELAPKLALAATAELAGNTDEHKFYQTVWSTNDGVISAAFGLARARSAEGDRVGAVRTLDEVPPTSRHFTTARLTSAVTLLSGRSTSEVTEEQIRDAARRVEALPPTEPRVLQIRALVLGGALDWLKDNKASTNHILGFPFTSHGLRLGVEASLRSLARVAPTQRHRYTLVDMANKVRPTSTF

| SMILES | inhibition of growth at 100 µM [1] | inhibition of growth at 50 µM [2] | inhibition [8] | other results |
| --- | --- | --- | --- | --- |
| CCCCCCn1cc(COc2ccc(C(=O)/C=C/c3ccc(Br)cc3)c(O)c2)nn1 | 76.5% | 69.6% |  | inhibition [3]: inactive; inhibition [4]: inactive; CC50 at 48 h [5]: > 100 µM |
| CCCCCCn1cc(COc2ccc3c(c2)OC(c2ccccc2)CC3=O)nn1 (stereo not drawn) | 70.2% | 19% |  |  |
| O=C(/C=C/c1c(F)cccc1Cl)c1ccc(OCc2cn(Cc3ccccc3)nn2)cc1O | 74.5% | 17.6% |  |  |
| C#CCOc1ccc(/C=C/C(=O)c2ccc(OCc3cn(Cc4ccccc4)nn3)cc2O)cc1 | 22% | 0% |  |  |
| Nc1nc(-c2ccc(Cl)cc2)cc(-c2ccc(OCc3cn(Cc4ccccc4)nn3)cc2O)n1 |  |  | 53% | inhibition [6]: 19%; inhibition [7]: 4%; inhibition [9]: 5%; inhibition [10]: 5%; CC50 at 48 h [5]: 66.6 µM |
| O=C1CC(c2ccccc2)Oc2cc(OCc3cn(Cc4ccc(Br)cc4)nn3)ccc21 (stereo not drawn) | 66.1% | 15.8% |  |  |
| CC(C)c1ccc(-c2cc(-c3ccc(OCc4cn(Cc5ccccc5)nn4)cc3O)nc(N)n2)cc1 |  |  | 28% | inhibition [6]: 0%; inhibition [7]: 0%; inhibition [11]: 16%; inhibition [9]: 0%; inhibition [10]: 0%; CC50 at 48 h [5]: > 100 µM |
| Nc1nc(-c2ccc(OCc3cn(Cc4ccccc4)nn3)cc2O)cc(-c2cccc3ccccc23)n1 |  |  | 35% | inhibition [6]: 7%; inhibition [7]: 0%; inhibition [11]: 25%; inhibition [9]: 9%; inhibition [10]: 11%; CC50 at 48 h [5]: 71.3 µM |
| C#CCOc1ccc(C(C)=O)c(O)c1 | 35.6% | 2% |  |  |
| CC(C)c1ccc(/C=C/C(=O)c2ccc(OCc3cn(Cc4ccc(Br)cc4)nn3)cc2O)cc1 | 17.8% | 0% |  |  |
| CCCCCCn1cc(COc2ccc(-c3cc(-c4ccc(C(C)C)cc4)nc(N)n3)c(O)c2)nn1 |  |  | 5% |  |
| Nc1nc(-c2ccccc2)cc(-c2ccc(OCc3cn(Cc4ccc(Br)cc4)nn3)cc2O)n1 |  |  | 41% | inhibition [6]: 9%; inhibition [11]: 17%; inhibition [10]: 0%; CC50 at 48 h [5]: > 100 µM |
| CCCCCCn1cc(COc2ccc(-c3cc(-c4c(F)cccc4Cl)nc(N)n3)c(O)c2)nn1 |  |  | 11% |  |
| CC(C)c1ccc(C2CC(=O)c3ccc(OCc4cn(Cc5ccc(Br)cc5)nn4)cc3O2)cc1 (stereo not drawn) | 72.5% | 31% |  |  |
| CCCCCCn1cc(COc2ccc(C(=O)/C=C/c3cccc4ccccc34)c(O)c2)nn1 | 18.8% | 5.5% |  |  |
| CC(C)c1ccc(/C=C/C(=O)c2ccc(OCc3cn(Cc4ccccc4)nn3)cc2O)cc1 | 12.7% | 0% |  |  |
| CC(C)c1ccc(-c2cc(-c3ccc(OCc4cn(Cc5ccc(Br)cc5)nn4)cc3O)nc(N)n2)cc1 |  |  | 5% |  |
| CCCCCCn1cc(COc2ccc(-c3cc(-c4cccc5ccccc45)nc(N)n3)c(O)c2)nn1 |  |  | 11% |  |
| O=C(/C=C/c1ccc(Cl)cc1)c1ccc(OCc2cn(Cc3ccccc3)nn2)cc1O | 28% | 11.6% |  |  |
| CCCCCCn1cc(COc2ccc(C(=O)/C=C/c3ccc(C(C)C)cc3)c(O)c2)nn1 | 31.4% | 0% |  |  |
| CCCCCCn1cc(COc2ccc(C(=O)/C=C/c3ccc(Cl)cc3)c(O)c2)nn1 | 59% | 6.1% |  |  |

| SMILES | inhibition of growth at 100 µM [1] | inhibition of growth at 50 µM [2] | inhibition [8] | other results |
| --- | --- | --- | --- | --- |
| O=C1CC(c2ccccc2)Oc2cc(OCc3cn(Cc4ccccc4)nn3)ccc21 (stereo not drawn) | 74.8% | 27% |  |  |
| C#CCOc1ccc(/C=C/C(=O)c2ccc(OCc3cn(CCCCCC)nn3)cc2O)cc1 | 56% | 39.6% |  |  |
| CCCCCCn1cc(COc2ccc(C(=O)/C=C/c3ccccc3)c(O)c2)nn1 | 57.7% | 16.8% |  |  |
| CCCCCCn1cc(COc2ccc(-c3cc(-c4ccc(Cl)cc4)nc(N)n3)c(O)c2)nn1 |  |  | 43% | inhibition [6]: 0%; inhibition [7]: 0%; inhibition [11]: 0%; inhibition [9]: 0%; CC50 at 48 h [5]: 30.3 µM |
| Nc1nc(-c2ccc(OCc3cn(Cc4ccccc4)nn3)cc2O)cc(-c2c(F)cccc2Cl)n1 |  |  | 12% |  |
| O=C(/C=C/c1cccc2ccccc12)c1ccc(OCc2cn(Cc3ccccc3)nn2)cc1O | 51.6% | 2.6% |  |  |
| CC(=O)c1ccc(OCc2cn(Cc3ccccc3)nn2)cc1O | 75.9% | 23.7% |  | inhibition [3]: inactive; inhibition [4]: inactive |
| CCCCCCn1cc(COc2ccc(-c3cc(-c4ccc(OC)cc4)nc(N)n3)c(O)c2)nn1 |  |  | 4% |  |
| Nc1nc(-c2ccc(Br)cc2)cc(-c2ccc(OCc3cn(Cc4ccc(Br)cc4)nn3)cc2O)n1 |  |  | 19% | inhibition [6]: 0%; inhibition [7]: 5%; inhibition [11]: 0%; inhibition [9]: 0%; inhibition [10]: 0% |
| O=C1CC(c2ccc(Cl)cc2)Oc2cc(OCc3cn(Cc4ccccc4)nn3)ccc21 (stereo not drawn) | 79.8% | 46.9% |  |  |
| O=C(/C=C/c1cccc2ccccc12)c1ccc(OCc2cn(Cc3ccc(Br)cc3)nn2)cc1O | 63.2% | 0% |  |  |
| CCCCCCn1cc(COc2ccc(C(C)=O)c(O)c2)nn1 | 91.8% | 93.1% |  | inhibition [3]: inactive; inhibition [4]: inactive |
| COc1ccc(/C=C/C(=O)c2ccc(OCc3cn(Cc4ccccc4)nn3)cc2O)cc1 | 68.7% | 25.5% |  |  |
| C#CCOc1ccc(-c2cc(-c3ccc(OCc4cn(CCCCCC)nn4)cc3O)nc(N)n2)cc1 |  |  | 17% |  |
| NC(=O)C1=C(NC(=O)C2CC2)CC2=C1CCCC2 |  |  |  | inhibition [6]: 22%; inhibition [11]: 24%; inhibition [10]: 12% |
| CCCCCCn1cc(COc2ccc3c(c2)OC(c2ccc(C(C)C)cc2)CC3=O)nn1 (stereo not drawn) | 56.4% | 34.1% |  |  |
| O=C1CC(c2ccc(Br)cc2)Oc2cc(OCc3cn(Cc4ccc(Br)cc4)nn3)ccc21 (stereo not drawn) | 70.6% | 50% |  | inhibition [3]: inactive; inhibition [4]: inactive; CC50 at 48 h [5]: 87.5 µM |
| O=C(/C=C/c1ccc(Br)cc1)c1ccc(OCc2cn(Cc3ccc(Br)cc3)nn2)cc1O | 28% | 11.6% |  |  |
| CC(=O)c1ccc(OCc2cn(Cc3ccc(Br)cc3)nn2)cc1O | 73.7% | 70.4% |  | inhibition [3]: inactive; inhibition [4]: inactive |
| CCCCCCn1cc(COc2ccc(C(=O)/C=C/c3ccc(OC)cc3)c(O)c2)nn1 | 44.7% | 6.2% |  |  |
